# Screens: PubChem BioAssay, The Scripps Research Institute Molecular Screening Center
# Compounds with a hit are over-represented: about 1.8% of the library has one in this group of screens.
# MC4R antagonist: blocks human MC4R cAMP signaling; inhibition, % at 6.5 µM; MC4R-expressing cells, MTII-stimulated cAMP, LANCE TR-FRET; actives 0.48% (n = 360,000);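 active means inhibition above its plate's cutoff, the mean of tested wells on that plate plus 3 SD, cut at about 29% in these data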;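 further: 0% = Melanotan II alone and 100% = Melanotan II plus saturating MCL0020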
#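 Material – human MC4R-expressing U2OS cells · Repeats – no replicates · Detection – TR-FRET with Eu-cAMP and labeled anti-cAMP, 671 nm · Times – compound 30 min, challenge 1 h, detection 1 h · Compound – single nominal compound dose of 6.5 µM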
# NOD2 RIPK2 PPI: blocks binding of human NOD2 to RIPK2 | O43353 | CHO BLA complementation NOD2-RIPK2, CCF4 ratio | inhibition, % at 4.98 µM | actives 0.38% (n = 360,000) | AID 624267; in the data active means inhibition above about 21%;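 further: 0% = vehicle only and 100% = reference blocker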
# Target sequence (O43353 whole entry, looked up): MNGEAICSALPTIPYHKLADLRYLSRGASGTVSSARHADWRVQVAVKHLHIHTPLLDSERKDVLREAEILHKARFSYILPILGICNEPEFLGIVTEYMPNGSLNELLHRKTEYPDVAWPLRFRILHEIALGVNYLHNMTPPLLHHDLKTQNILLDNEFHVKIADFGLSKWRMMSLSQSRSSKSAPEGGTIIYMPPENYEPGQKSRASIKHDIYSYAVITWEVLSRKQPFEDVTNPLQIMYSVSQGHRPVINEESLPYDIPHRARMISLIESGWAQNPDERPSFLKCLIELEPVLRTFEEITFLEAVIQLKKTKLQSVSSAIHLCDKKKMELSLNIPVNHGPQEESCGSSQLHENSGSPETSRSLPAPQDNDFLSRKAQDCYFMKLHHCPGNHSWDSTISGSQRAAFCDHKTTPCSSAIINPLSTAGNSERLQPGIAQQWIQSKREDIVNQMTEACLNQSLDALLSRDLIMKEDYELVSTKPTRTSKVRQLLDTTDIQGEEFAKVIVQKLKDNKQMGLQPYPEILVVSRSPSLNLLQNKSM
# TLR4-MyD88 BLA: blocks binding of human TLR4 to MyD88; HeLa CL3-4 TLR4/MyD88 BLA complementation, FRET ratio; inhibition, % at 8.4 µM; actives 0.18% (n = 200,000); AID 861; in the data active means inhibition above about 25%;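 further: 0% = vehicle and 100% = reference inhibitor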
# TLR9-MyD88 inh: blocks human TLR9 binding to MyD88. Q9NR96+Q99836. inhibition, % at 4.98 µM. CHO BLA complementation TLR9-MyD88, CCF4 FRET ratio. actives 0.21% (n = 340,000);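 active means inhibition above the mean over all tested compounds plus 3 SD, cut at about 21% in these data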;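 further: 0% = DMSO only wells and 100% = clavulanate BLA inhibitor control wells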
# MC4R ag barr: human MC4R agonism via beta-arrestin; actives 0.98% (n = 360,000); U2OS MC4R beta-arrestin complementation, luminescence; percent of melanotan II response, DMSO zero; activation, % at 8.9 µM;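 active means activation above a per-plate cutoff, the mean activation of sample wells on that plate plus 3 SD, cut at about 8% in these data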
# cAMP nonselect: U2OS forskolin cAMP inhibition counter-screen | shares compounds with MC4R antagonist | parental U2OS, LANCE TR-FRET | inhibition, % at 6.5 µM | actives 26% (n = 1,600);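 active means mean inhibition over triplicates above the low-control well mean plus 3 SD, set per campaign, cut at about 13% in these data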;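 further: signal is single emission at 671 nm which falls as cellular cAMP rises; 0% = forskolin-stimulated wells and 100% = buffer without forskolin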
# MC4R antag conf: human MC4R cAMP antagonism confirmation; shares compounds with MC4R antagonist; MC4R-expressing cells, MTII-stimulated cAMP, TR-FRET; inhibition, % at 6.5 µM; actives 27% (n = 1,600); AID 602195; in the data active means inhibition above about 29%;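 further: 0% = agonist stimulated wells alone and 100% = agonist stimulated wells plus saturating reference antagonist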
# Numbers without * were called inactive; nt = not tested or not shown.
SMILES,MC4R antagonist,NOD2 RIPK2 PPI,TLR4-MyD88 BLA,TLR9-MyD88 inh,MC4R ag barr,cAMP nonselect,MC4R antag conf
COCOCCn1cc(CN2CCS(=O)(=O)N(Cc3ccc(-c4cccc(CO)c4)cc3)C(CC(C)C)C2=O)nn1 (centres undefined),-1,-13,nt,-2,0,nt,nt
O=C(COC(=O)CNS(=O)(=O)c1c(Cl)cccc1Cl)Nc1ccccc1Sc1ccccc1,32*,9,-1,5,0,18*,37*
O=S(=O)(c1ccc(Cl)cc1)N1CCN=C1SCc1ccc(Cl)c(Cl)c1,17,7,-4,4,-1,nt,nt
O=S(=O)(NC1CC(NS(=O)(=O)OCC(Cl)(Cl)Cl)C2CCCCC12)OCC(Cl)(Cl)Cl (centres undefined),4,-2,nt,10,3,nt,nt
CCNC(=O)C1(C)CCCN1C(=O)c1cc(OC)c(OC)c(OC)c1 (centres undefined),-6,-13,nt,nt,-1,nt,nt
COc1cc(C2NCC(c3ccc(Cl)cc3Cl)c3c2[nH]c2ccccc32)cc(OC)c1OC (centres undefined),36*,-4,-2,2,6,6,11
CC(C)(C)c1ccc(COc2ccsc2C(=O)O)cc1,-3,-3,12,7,0,nt,nt
COC(=O)c1c(NC(=O)CC2SCC(C(=O)OC)NC2=O)sc2c1CCCC2 (centres undefined),29*,4,1,1,1,10,32*
CC(C)(C)NC(=O)C(c1ccc(C#N)cc1)n1c(=O)c(-c2ccccc2)nc2ccccc21 (centres undefined),nt,-4,nt,nt,nt,nt,nt
O=C(CCC1CCCCC1)Nc1ccccc1C(=O)N1CCOCC1,2,-20,-9,3,-2,nt,nt
O=C(CNC(=O)c1ccc(Cl)cc1Cl)OCc1nc2ccccc2s1,29*,-2,15,-3,2,14*,18
COc1cccc(N2C(=NC(=O)C3CCCCC3)SC3CS(=O)(=O)CC32)c1 (centres undefined),6,-5,nt,0,-1,nt,nt
COc1cccc(C(c2c(N)n(C)c(=O)n(C)c2=O)C(C)[N+](=O)[O-])c1 (centres undefined),33*,-6,nt,1,0,6,4
Cc1cc(C#N)c(C)c(SCc2[nH]nc3c2C(c2ccccc2)C(C#N)=C(N)O3)n1 (centres undefined),31*,-12,2,6,1,4,-6
CCOC(=O)C1=C(C(F)(F)F)Nc2ncnn2C1c1cc(OC)ccc1OC (centres undefined),0,-6,-11,-4,-3,nt,nt
O=C(Nc1ccccc1Cl)c1cc(C2CCCCN2C(=O)c2ccccc2)on1 (centres undefined),35*,6,nt,nt,2,-14,-33
COc1cc(NC(=O)c2cc3cccc(OC)c3o2)cc(C(=O)Nc2cccc(C(F)(F)F)c2)c1,33*,-9,nt,-6,0,0,-3
CSCCC(NC(=O)c1ccccc1Cl)C(=O)Nc1ccc(C)c(S(=O)(=O)N2CCOCC2)c1 (centres undefined),29*,5,nt,4,3,8,13
CCOc1ccc(CCNC(=O)c2cc(=O)[nH]c3ccc(S(=O)(=O)N(CC)CC)cc23)cc1OCC,2,-23,nt,-3,2,nt,nt
Cc1c(NC(=S)N/C(=N/S(=O)(=O)c2ccccc2)c2ccccc2)c(=O)n(-c2ccccc2)n1C,30*,-8,nt,-5,0,-1,-1
Cc1ccc(C(=O)C(C)[n+]2cccc(C(N)=O)c2)cc1 (centres undefined),3,-4,-8,5,-1,nt,nt
CCOC(=O)c1ccc(N=c2sc(C(=O)OC)cc(=O)n2-c2ccc(C(=O)OCC)cc2)cc1,32*,0,2,-4,1,6,18
Cc1nn(-c2ccccc2)c2nc(-c3ccccc3)cc(C(=O)N3CCOCC3)c12,-2,3,6,12,-2,nt,nt
O=C1/C(=C/c2cccs2)CCC/C1=C\c1cccs1,10,-3,nt,0,-5,nt,nt
Cc1ccnc(NC(=O)C2CCCN(S(=O)(=O)c3ccc4[nH]c(=O)ccc4c3)C2)c1 (centres undefined),7,-6,nt,1,-2,nt,nt
SMILES,MC4R antagonist,NOD2 RIPK2 PPI,TLR4-MyD88 BLA,TLR9-MyD88 inh,MC4R ag barr,cAMP nonselect,MC4R antag conf
CCNC(=O)Cn1cc(C(F)(F)F)cc(Cl)c1=O,30*,2,nt,-2,-2,-1,-2
Cc1cc(C(=O)COc2cc(F)ccc2[N+](=O)[O-])c(C)n1C1CC1,29*,-10,-3,8,-1,19*,48*
CC(C)C(=O)N1CCCC1(C)C(=O)NCc1ccc(Cl)cc1 (centres undefined),-2,-3,nt,nt,0,nt,nt
COc1ccc(NC(=O)N(C)C[C@H]2Oc3ccc(NS(=O)(=O)c4cccs4)cc3C(=O)N([C@@H](C)CO)C[C@@H]2C)cc1,10,-3,nt,-3,-2,nt,nt
Cc1ccc(-n2[nH]c(C)c(CCC#N)c2=O)cc1,-3,-1,3,0,-1,nt,nt
CCSc1nnc(NC(=O)c2nc(S(=O)(=O)Cc3ccc(F)cc3)ncc2Cl)s1,49*,4,nt,0,-2,14*,20
O=C(O)CCC(=O)N1N=C(c2ccco2)CC1c1cccs1 (centres undefined),6,-3,0,-7,-1,nt,nt
COC(=O)c1cc(=O)n(-c2ccccc2)c(=Nc2ccccc2)s1,11,-2,3,-1,3,nt,nt
O=C(NCC(c1cccs1)N1CCOCC1)c1ccc(Cl)c([N+](=O)[O-])c1 (centres undefined),41*,-3,15,-1,-3,16*,47*
COc1ccc(NC(=O)C(c2ccc(OC)cc2)n2c(=O)c(-c3ccco3)nc3ccccc32)cc1 (centres undefined),nt,-15,nt,nt,nt,nt,nt
COc1ccc(-c2cccc(C(=O)Nc3ccc(OC)c(OC)c3)c2)cc1,-5,-9,12,8,1,nt,nt
CCCCN(C)C(=O)c1nc2ccccn2c1CN1CCSCC1,-1,0,-3,-2,0,nt,nt
COc1cc(OC)cc(C(=O)Nc2nc3ccc(S(C)(=O)=O)cc3s2)c1,34*,-4,5,8,-3,-2,-5
CCOC(=O)C(C)(C)NS(=O)(=O)c1ccc(Cl)c([N+](=O)[O-])c1,40*,3,9,9,-2,21*,35*
COc1ccc(C(N)=O)c(OCC(=O)Nc2cc(C)on2)c1,2,-16,nt,-4,-2,nt,nt
C=CCn1c(-c2ccccn2)n[nH]c1=S,nt,-4,nt,nt,nt,nt,nt
O=[N+]([O-])c1cccnc1S(=O)(=O)c1ccccc1,33*,18,nt,0,2,14*,38*
Cc1cccc(OC(=O)c2sc(Cl)nc2C)c1,32*,-3,4,-5,-2,14*,32*
Cn1c(SCC(=O)Nc2cccc(F)c2)nnc1-c1cc2ccccc2o1,31*,-1,0,-1,8,4,3
